This note sets out measurements from ChEMBL document CHEMBL3774363, “Potent Triazole Bisphosphonate Inhibitor of Geranylgeranyl Diphosphate Synthase” (ACS Med Chem Lett, 2015).

The target of assay [1] is T1, Geranylgeranyl pyrophosphate synthase (Homo sapiens) (UniProt O95749).
T1 sequence (whole entry): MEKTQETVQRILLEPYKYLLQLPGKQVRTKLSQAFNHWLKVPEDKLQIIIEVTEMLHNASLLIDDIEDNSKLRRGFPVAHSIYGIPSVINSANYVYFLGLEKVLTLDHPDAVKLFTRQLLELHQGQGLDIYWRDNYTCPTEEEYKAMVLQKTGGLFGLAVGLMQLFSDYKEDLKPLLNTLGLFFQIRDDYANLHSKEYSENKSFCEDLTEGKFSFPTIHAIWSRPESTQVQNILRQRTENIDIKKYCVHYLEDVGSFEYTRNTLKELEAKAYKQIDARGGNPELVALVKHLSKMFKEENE
Briefly: Inhibition of GGDPS in human RPMI8226 cells assessed as disruption of Rap1a geranylation after 48 hrs by immunoblot analysis. The format is cell-based. Conditions: RPMI-8226. In short, it runs like this: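 RPMI-8226 human myeloma cells incubated 48 h with or without compound, with lovastatin (10 μM) as positive control. Cells were lysed in RIPA buffer and immunoblotted with an antibody that detects only unmodified Rap1a, with β-tubulin as loading control. The value is the lowest concentration at which disruption was seen; blots are representative of two independent studies.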

For assay [2], the target named is T2, Geranylgeranyl pyrophosphate synthase (Homo sapiens, UniProt O95749).
T2 sequence (O95749 whole entry): T1 sequence (whole entry)
Kind of assay: Inhibition of recombinant GGDPS (unknown origin) assessed as radiolabeled GGPP formation preincubated for 10 mins followed by addition of 10 uM FPP substrate and [14C]IPP for 30 mins by liquid scintillation counter analysis.

The species entered for another assay is Homo sapiens. Kind of assay: Selectivity index, ratio of IC50 for FDPS (unknown origin) to IC50 for GGDPS (unknown origin).
Assay [3] has as its target T3, Farnesyl pyrophosphate synthase (Homo sapiens, UniProt P14324).
T3 sequence (P14324 whole entry): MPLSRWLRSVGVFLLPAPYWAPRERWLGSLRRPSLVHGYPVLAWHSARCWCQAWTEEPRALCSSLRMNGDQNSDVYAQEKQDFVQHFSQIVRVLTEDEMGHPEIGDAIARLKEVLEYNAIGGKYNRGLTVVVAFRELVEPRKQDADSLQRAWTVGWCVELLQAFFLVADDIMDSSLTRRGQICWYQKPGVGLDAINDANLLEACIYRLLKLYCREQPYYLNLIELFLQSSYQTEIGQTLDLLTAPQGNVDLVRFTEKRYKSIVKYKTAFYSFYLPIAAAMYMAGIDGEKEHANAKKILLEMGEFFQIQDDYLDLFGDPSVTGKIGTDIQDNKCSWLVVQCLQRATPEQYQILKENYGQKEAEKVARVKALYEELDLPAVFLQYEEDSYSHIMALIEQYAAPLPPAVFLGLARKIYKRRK
Kind of assay: Inhibition of recombinant FDPS (unknown origin) assessed as radiolabeled FPP formation preincubated for 10 mins followed by addition of 10 uM GPP substrate and [14C]IPP for 30 mins by liquid scintillation counter analysis.

Assay [4] in a line: Cytotoxicity against human RPMI8226 after 48 hrs by MTT assay. It is filed as functional. The following applies: RPMI-8226, 48 h.
The target in assay [5] is T1, Geranylgeranyl pyrophosphate synthase (Homo sapiens). Briefly: Inhibition of GGDPS in human RPMI8226 cells assessed as disruption of Rap1a geranylation at 50 nM after 48 hrs by immunoblot analysis. The following applies: RPMI-8226.

The source made the active and inactive calls. The rule behind the calls is not given here.

For orientation: IC50 means the concentration that inhibits the measured activity by half. In general, EC50 refers to the midpoint of the concentration-response curve. Lower therefore signals greater potency. As to `CC(C)=CCC/C(C)=C/CC(Cc1cn(CCC=C(C)C)nn1)(P(=O)(O)O)P(=O)(O)O`, in assay [1], the Activity is 0.5 µM. Further, the concentration for half-maximal inhibition (IC50) in assay [2] was 0.38 µM; in assay [3], 13 µM. Besides, in the assay filed under Homo sapiens, the Ratio IC50 came to 34. Also, the EC50 in assay [4] came to 1 µM.

In the case of `CC(C)=CCC/C(C)=C/CCn1cc(CC(P(=O)(O)O)P(=O)(O)O)nn1`, in assay [1], the Activity is 0.05 µM. The IC50 was 0.045 µM in assay [2] and 28 µM in assay [3]. For the same molecule, the Ratio IC50 in the assay listed under Homo sapiens was determined as 620. Besides, in assay [5], the inhibition result was “Active”. The molecule also registered an EC50 in assay [4] of 0.19 µM.

As for `CC(C)=CCCn1cc(CC(P(=O)(O)O)P(=O)(O)O)nn1`, the Activity in assay [1] was 5 µM. Further, the IC50 in assay [2] is 0.43 µM; in assay [3], 6.6 µM. Further, the Ratio IC50 in the assay listed under Homo sapiens amounted to 15. The molecule also registered an EC50 in assay [4] of 15 µM.
